One test has as its target Cannabinoid receptor 1 (Rattus norvegicus, UniProt P20272). Nature of the test: Displacement of [3H]CP-55940 from cannabinoid CB1 receptor in Sprague-Dawley rat cerebellar membrane by liquid scintillation spectrometry. Also on record: species or system Cerebellum. The method in brief: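 Membranes from cerebella of male Sprague-Dawley rats (200–300 g), homogenized in TME (50 mM Tris-HCl, 1 mM EDTA, 3 mM MgCl₂, pH 7.4), spun 48,000g 30 min at 4 °C, resuspended, stored at −70 °C. Incubated 1 h at 30 °C with radioligand in TME plus 0.5% fatty-acid-free BSA. Filtered on PEI-soaked GF/B and washed; IC50 by nonlinear regression.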

For a further test, the target named is Cannabinoid receptor 2 (Homo sapiens, UniProt P34972). Nature of the test: Displacement of [3H]WIN-55212-2 from human recombinant cannabinoid CB2 receptor expressed in CHOK1 cells by liquid scintillation spectrometry. The class given is cell-based, CHO-K1. The gist of the method: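 CHO K-1 cells transfected with human CB2; membranes prepared as for brain tissue. Competition with 3 nM [3H]WIN55,212-2 in TME buffer (pH 7.4) with 0.5% fatty-acid-free BSA, 1 h at 30 °C. Filtered on 0.1% PEI-soaked GF/B, washed five times with ice-cold buffer plus 0.1% BSA, and counted by scintillation. IC50 by nonlinear regression.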
Cannabinoid receptor 2, sequence (P34972 whole entry): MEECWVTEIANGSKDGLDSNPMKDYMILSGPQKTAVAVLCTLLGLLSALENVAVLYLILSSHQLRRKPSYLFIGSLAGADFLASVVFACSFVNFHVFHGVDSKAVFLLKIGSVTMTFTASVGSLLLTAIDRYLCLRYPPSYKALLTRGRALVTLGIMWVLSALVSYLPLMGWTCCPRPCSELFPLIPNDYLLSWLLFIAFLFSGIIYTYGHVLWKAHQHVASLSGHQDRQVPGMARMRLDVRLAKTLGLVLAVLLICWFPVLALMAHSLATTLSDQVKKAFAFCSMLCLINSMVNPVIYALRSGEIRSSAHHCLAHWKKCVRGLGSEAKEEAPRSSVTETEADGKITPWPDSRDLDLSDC
A general note: In a radioligand displacement assay an active substance lowers the binding of a labelled ligand.

For another test, the system named is CHO-K1. Nature of the test: Selectivity ratio of IC50 for human recombinant cannabinoid CB2 receptor expressed in CHOK1 cells to IC50 for cannabinoid CB1 receptor in Sprague-Dawley rat cerebellar membrane.

Each structure is given as a SMILES string.

Cannabinoid receptor 1, sequence (P20272 whole entry): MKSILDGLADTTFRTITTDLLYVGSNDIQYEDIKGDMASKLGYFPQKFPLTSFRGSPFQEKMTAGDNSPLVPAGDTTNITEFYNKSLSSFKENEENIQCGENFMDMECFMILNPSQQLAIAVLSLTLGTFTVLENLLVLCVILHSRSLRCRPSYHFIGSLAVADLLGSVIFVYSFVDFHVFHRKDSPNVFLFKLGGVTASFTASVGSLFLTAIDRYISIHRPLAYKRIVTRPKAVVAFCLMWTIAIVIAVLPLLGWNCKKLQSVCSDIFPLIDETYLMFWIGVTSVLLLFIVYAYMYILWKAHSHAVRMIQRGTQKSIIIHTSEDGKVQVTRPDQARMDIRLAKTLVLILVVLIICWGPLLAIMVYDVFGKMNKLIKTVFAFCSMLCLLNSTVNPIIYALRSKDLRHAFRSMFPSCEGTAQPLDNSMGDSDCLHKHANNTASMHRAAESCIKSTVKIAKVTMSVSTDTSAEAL

As usually defined, the IC50 is the concentration that inhibits the measured activity by half. Consider `CC(C)(C)c1nnc(-c2nn(-c3ccc(Cl)cc3Cl)c(-c3ccc(Cl)cc3)c2C(N)=O)o1`, for which the IC50 at Cannabinoid receptor 1 came out at 23.8 nM.

`CCCNC(=O)c1c(-c2nnc(C(C)(C)C)o2)nn(-c2ccc(Cl)cc2Cl)c1-c1ccc(Cl)cc1` returned a 50% inhibitory concentration (IC50) on Cannabinoid receptor 1 of 5.72 nM.

In turn, `CCCCNC(=O)c1c(-c2nnc(C(C)(C)C)o2)nn(-c2ccc(Cl)cc2Cl)c1-c1ccc(Cl)cc1` returned a half-inhibitory concentration (IC50) on Cannabinoid receptor 1 of 17.8 nM.

For the molecule `O=C(Nc1ccccc1)c1c(-c2nnc(C3(c4ccc(Cl)cc4)CC3)o2)nn(-c2ccc(Cl)cc2Cl)c1-c1ccc(Br)cc1`, the IC50 was 1.96 nM on Cannabinoid receptor 1 and over 10000 nM on Cannabinoid receptor 2. Moreover, the Ratio IC50 in the test with CHO-K1 is over 5100.

Take `CC(C)(C)c1nnc(-c2nn(-c3ccc(Cl)cc3Cl)c(-c3ccc(Cl)cc3)c2C(=O)NC2CCCC2)o1`: the half-inhibitory concentration (IC50) at Cannabinoid receptor 1 is 7.25 nM.

Regarding `CC(C)(C)c1nnc(-c2nn(-c3ccc(Cl)cc3Cl)c(-c3ccc(Cl)cc3)c2C(=O)Nc2ccccc2)o1`, the IC50 was 1.66 nM at Cannabinoid receptor 1 and 738 nM at Cannabinoid receptor 2. Further, the Ratio IC50 in the test on CHO-K1 came to 445.

The molecule `CCNC(=O)c1c(-c2nnc(C(C)(C)C)o2)nn(-c2ccc(Cl)cc2Cl)c1-c1ccc(Cl)cc1` showed an IC50 on Cannabinoid receptor 1 of 12.7 nM.

For the molecule `CC(C)(C)c1nnc(-c2nn(-c3ccc(Cl)cc3Cl)c(-c3ccc(Br)cc3)c2C(=O)Nc2ccccc2)o1`, the values for the IC50 on Cannabinoid receptor 1 and at Cannabinoid receptor 2 were 1.35 nM and 386 nM, respectively. Besides, in the test on CHO-K1, the Ratio IC50 is 286.

For the molecule `CC(C)(C)c1nnc(-c2nn(-c3ccc(Cl)cc3Cl)c(-c3ccc(Cl)cc3)c2C(=O)Nc2ccccn2)o1`, the half-inhibitory concentration (IC50) came to 1.47 nM on Cannabinoid receptor 1 and 636 nM on Cannabinoid receptor 2. For the same molecule, in the test on CHO-K1, the Ratio IC50 turned out to be 433.

Molecule `CC(=O)CNC(=O)c1c(-c2nnc(C(C)(C)C)o2)nn(-c2ccc(Cl)cc2Cl)c1-c1ccc(Cl)cc1` displayed a half-maximal inhibitory concentration (IC50) on Cannabinoid receptor 1 of 3.51 nM.

Take `CC(C)(C)c1nnc(-c2nn(-c3ccc(Cl)cc3Cl)c(-c3ccc(Br)cc3)c2C(=O)Nc2ccccn2)o1`: the IC50 came to 1.46 nM on Cannabinoid receptor 1 and 374 nM on Cannabinoid receptor 2. The Ratio IC50 in the test on CHO-K1 stood at 256.

`CCN(C)C(=O)c1c(-c2nnc(C(C)(C)C)o2)nn(-c2ccc(Cl)cc2Cl)c1-c1ccc(Cl)cc1` came in with an IC50 on Cannabinoid receptor 1 of 11.5 nM.

The molecule `CC(C)NC(=O)c1c(-c2nnc(C(C)(C)C)o2)nn(-c2ccc(Cl)cc2Cl)c1-c1ccc(Cl)cc1` displayed an IC50 at Cannabinoid receptor 1 of 9.31 nM.

On to `CC(C)(C)c1nnc(-c2nn(-c3ccc(Cl)cc3Cl)c(-c3ccc(Cl)cc3)c2C(=O)NN2CCCCC2)o1`, for which the IC50 at Cannabinoid receptor 1 came out at 17.2 nM.

Molecule `CC(C)(C)c1nnc(-c2nn(-c3ccc(Cl)cc3Cl)c(-c3ccc(Cl)cc3)c2C(=O)NC2CC2)o1` yielded an IC50 on Cannabinoid receptor 1 of 3.27 nM.

In turn, `CN(C)C(=O)c1c(-c2nnc(C(C)(C)C)o2)nn(-c2ccc(Cl)cc2Cl)c1-c1ccc(Cl)cc1` had a half-maximal inhibitory concentration (IC50) on Cannabinoid receptor 1 of 13.4 nM.

On Cannabinoid receptor 1, `CNC(=O)c1c(-c2nnc(C(C)(C)C)o2)nn(-c2ccc(Cl)cc2Cl)c1-c1ccc(Cl)cc1` had an IC50 of 18.3 nM.

In the case of `CC(C)(C)c1nnc(-c2nn(-c3ccc(Cl)cc3Cl)c(-c3ccc(Cl)cc3)c2C(=O)N2CCCC2)o1`, the IC50 on Cannabinoid receptor 1 is 93.4 nM.

Consider `CCN(CC)C(=O)c1c(-c2nnc(C(C)(C)C)o2)nn(-c2ccc(Cl)cc2Cl)c1-c1ccc(Cl)cc1`, for which, on Cannabinoid receptor 1, the concentration for half-maximal inhibition (IC50) was determined as 62.1 nM.

The values are drawn from ChEMBL document CHEMBL1153946, “Oxadiazole-diarylpyrazole 4-carboxamides as cannabinoid CB1 receptor ligands” (Bioorg Med Chem Lett, 2009).
